{
  "source": "ChEMBL document CHEMBL4689842",
  "about": "“EUbOPEN Chemogenomics Library wave 1” (2021)",
  "tested_on": "Fibroblast",
  "test": "Multiplex assay against human fibroblast",
  "type": "toxicity, cell-based",
  "outline": "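At seeding, live cells were stained with Hoechst33342, BioTracker Green Microtubule Cytoskeleton Dye, MitoTracker Red and Annexin V Alexa Fluor 680. After compound addition they were imaged on a CQ1 microscope at 37°C and 5% CO2, and CellPathfinder machine-learning gating sorted them into Hoechst high-intensity objects or normal cells, with normal cells further split into healthy, pyknosed or fragmented nuclei and pyknosed cells into mitotic or apoptotic. Tubulin, mitochondrial-mass and membrane-permeability phenotypes are given as per cents of cells with healthy nuclei.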",
  "key": {"[1]": {"conditions": "12 h, 0 µM, compound concentration 0 uM, replicate 1"}, "[2]": {"conditions": "12 h, 0 µM, compound concentration 0 uM, replicate 2"}, "[3]": {"conditions": "12 h, 1 µM, compound concentration 1 uM, replicate 1"}, "[4]": {"conditions": "12 h, 1 µM, compound concentration 1 uM, replicate 2"}, "[5]": {"conditions": "24 h, 0 µM, compound concentration 0 uM, replicate 1"}, "[6]": {"conditions": "24 h, 0 µM, compound concentration 0 uM, replicate 2"}, "[7]": {"conditions": "24 h, 1 µM, compound concentration 1 uM, replicate 1"}, "[8]": {"conditions": "24 h, 1 µM, compound concentration 1 uM, replicate 2"}},
  "data": [
    {"smiles": "CCNc1cc(N[C@H]2CC[C@H](O)CC2)nc(Nc2ccc3c(ccn3Cc3ccccc3)c2)n1", "values": [
      {"measurement": "Population Apoptotic (%)", "setting": "[1]", "value": 55, "unit": "%"},
      {"measurement": "Population Fragmented Nuclei (%)", "setting": "[1]", "value": 24, "unit": "%"},
      {"measurement": "Population Healthy Nuclei (%)", "setting": "[1]", "value": 52, "unit": "%"},
      {"measurement": "Population Hoechst High Intensity Objects (%)", "setting": "[1]", "value": 26, "unit": "%"},
      {"measurement": "Population Membrane Permeable-Phenotype (%)", "setting": "[1]", "value": 0, "unit": "%"},
      {"measurement": "Population Mitotic Cells (%)", "setting": "[1]", "value": 44, "unit": "%"},
      {"measurement": "Population Normal (%)", "setting": "[1]", "value": 73, "unit": "%"},
      {"measurement": "Population Pyknosed Nuclei (%)", "setting": "[1]", "value": 22, "unit": "%"},
      {"measurement": "Population Tubulin-Different-Phenotype (%)", "setting": "[1]", "value": 38, "unit": "%"},
      {"measurement": "Total Cell Count", "setting": "[1]", "value": 280},
      {"measurement": "Population Apoptotic (%)", "setting": "[2]", "value": 60, "unit": "%"},
      {"measurement": "Population Fragmented Nuclei (%)", "setting": "[2]", "value": 40, "unit": "%"},
      {"measurement": "Population Healthy Nuclei (%)", "setting": "[2]", "value": 48, "unit": "%"},
      {"measurement": "Population Hoechst High Intensity Objects (%)", "setting": "[2]", "value": 47, "unit": "%"},
      {"measurement": "Population Membrane Permeable-Phenotype (%)", "setting": "[2]", "value": 4, "unit": "%"},
      {"measurement": "Population Mitochondria Different-Phenotype (%)", "setting": "[2]", "value": 41, "unit": "%"},
      {"measurement": "Population Mitotic Cells (%)", "setting": "[2]", "value": 40, "unit": "%"},
      {"measurement": "Population Normal (%)", "setting": "[2]", "value": 52, "unit": "%"},
      {"measurement": "Population Pyknosed Nuclei (%)", "setting": "[2]", "value": 10, "unit": "%"},
      {"measurement": "Population Tubulin-Different-Phenotype (%)", "setting": "[2]", "value": 41, "unit": "%"},
      {"measurement": "Total Cell Count", "setting": "[2]", "value": 94},
      {"measurement": "Population Apoptotic (%)", "setting": "[3]", "value": 76, "unit": "%"},
      {"measurement": "Population Fragmented Nuclei (%)", "setting": "[3]", "value": 45, "unit": "%"},
      {"measurement": "Population Healthy Nuclei (%)", "setting": "[3]", "value": 47, "unit": "%"},
      {"measurement": "Population Hoechst High Intensity Objects (%)", "setting": "[3]", "value": 20, "unit": "%"},
      {"measurement": "Population Membrane Permeable-Phenotype (%)", "setting": "[3]", "value": 2, "unit": "%"},
      {"measurement": "Population Mitochondria Different-Phenotype (%)", "setting": "[3]", "value": 11, "unit": "%"},
      {"measurement": "Population Mitotic Cells (%)", "setting": "[3]", "value": 23, "unit": "%"},
      {"measurement": "Population Normal (%)", "setting": "[3]", "value": 79, "unit": "%"},
      {"measurement": "Population Pyknosed Nuclei (%)", "setting": "[3]", "value": 7, "unit": "%"},
      {"measurement": "Population Tubulin-Different-Phenotype (%)", "setting": "[3]", "value": 12, "unit": "%"},
      {"measurement": "Total Cell Count", "setting": "[3]", "value": 286},
      {"measurement": "Population Apoptotic (%)", "setting": "[4]", "value": 66, "unit": "%"},
      {"measurement": "Population Fragmented Nuclei (%)", "setting": "[4]", "value": 67, "unit": "%"},
      {"measurement": "Population Healthy Nuclei (%)", "setting": "[4]", "value": 29, "unit": "%"},
      {"measurement": "Population Hoechst High Intensity Objects (%)", "setting": "[4]", "value": 50, "unit": "%"},
      {"measurement": "Population Membrane Permeable-Phenotype (%)", "setting": "[4]", "value": 8, "unit": "%"},
      {"measurement": "Population Mitochondria Different-Phenotype (%)", "setting": "[4]", "value": 17, "unit": "%"},
      {"measurement": "Population Mitotic Cells (%)", "setting": "[4]", "value": 33, "unit": "%"},
      {"measurement": "Population Normal (%)", "setting": "[4]", "value": 49, "unit": "%"},
      {"measurement": "Population Pyknosed Nuclei (%)", "setting": "[4]", "value": 3, "unit": "%"},
      {"measurement": "Population Tubulin-Different-Phenotype (%)", "setting": "[4]", "value": 34, "unit": "%"},
      {"measurement": "Total Cell Count", "setting": "[4]", "value": 160},
      {"measurement": "Population Apoptotic (%)", "setting": "[5]", "value": 71, "unit": "%"},
      {"measurement": "Population Fragmented Nuclei (%)", "setting": "[5]", "value": 21, "unit": "%"},
      {"measurement": "Population Healthy Nuclei (%)", "setting": "[5]", "value": 45, "unit": "%"},
      {"measurement": "Population Hoechst High Intensity Objects (%)", "setting": "[5]", "value": 38, "unit": "%"},
      {"measurement": "Population Mitochondria Different-Phenotype (%)", "setting": "[5]", "value": 65, "unit": "%"},
      {"measurement": "Population Mitotic Cells (%)", "setting": "[5]", "value": 28, "unit": "%"},
      {"measurement": "Population Normal (%)", "setting": "[5]", "value": 61, "unit": "%"},
      {"measurement": "Population Pyknosed Nuclei (%)", "setting": "[5]", "value": 32, "unit": "%"},
      {"measurement": "Population Tubulin-Different-Phenotype (%)", "setting": "[5]", "value": 50, "unit": "%"},
      {"measurement": "Total Cell Count", "setting": "[5]", "value": 257},
      {"measurement": "Population Apoptotic (%)", "setting": "[6]", "value": 90, "unit": "%"},
      {"measurement": "Population Fragmented Nuclei (%)", "setting": "[6]", "value": 60, "unit": "%"},
      {"measurement": "Population Healthy Nuclei (%)", "setting": "[6]", "value": 21, "unit": "%"},
      {"measurement": "Population Hoechst High Intensity Objects (%)", "setting": "[6]", "value": 40, "unit": "%"},
      {"measurement": "Population Membrane Permeable-Phenotype (%)", "setting": "[6]", "value": 0, "unit": "%"},
      {"measurement": "Population Mitochondria Different-Phenotype (%)", "setting": "[6]", "value": 83, "unit": "%"},
      {"measurement": "Population Mitotic Cells (%)", "setting": "[6]", "value": 10, "unit": "%"},
      {"measurement": "Population Normal (%)", "setting": "[6]", "value": 59, "unit": "%"},
      {"measurement": "Population Pyknosed Nuclei (%)", "setting": "[6]", "value": 18, "unit": "%"},
      {"measurement": "Population Tubulin-Different-Phenotype (%)", "setting": "[6]", "value": 33, "unit": "%"},
      {"measurement": "Total Cell Count", "setting": "[6]", "value": 92},
      {"measurement": "Population Apoptotic (%)", "setting": "[7]", "value": 76, "unit": "%"},
      {"measurement": "Population Fragmented Nuclei (%)", "setting": "[7]", "value": 45, "unit": "%"},
      {"measurement": "Population Healthy Nuclei (%)", "setting": "[7]", "value": 44, "unit": "%"},
      {"measurement": "Population Hoechst High Intensity Objects (%)", "setting": "[7]", "value": 21, "unit": "%"},
      {"measurement": "Population Membrane Permeable-Phenotype (%)", "setting": "[7]", "value": 0, "unit": "%"},
      {"measurement": "Population Mitochondria Different-Phenotype (%)", "setting": "[7]", "value": 10, "unit": "%"},
      {"measurement": "Population Mitotic Cells (%)", "setting": "[7]", "value": 24, "unit": "%"},
      {"measurement": "Population Normal (%)", "setting": "[7]", "value": 78, "unit": "%"},
      {"measurement": "Population Pyknosed Nuclei (%)", "setting": "[7]", "value": 10, "unit": "%"},
      {"measurement": "Population Tubulin-Different-Phenotype (%)", "setting": "[7]", "value": 10, "unit": "%"},
      {"measurement": "Total Cell Count", "setting": "[7]", "value": 313},
      {"measurement": "Population Apoptotic (%)", "setting": "[8]", "value": 100, "unit": "%"},
      {"measurement": "Population Fragmented Nuclei (%)", "setting": "[8]", "value": 58, "unit": "%"},
      {"measurement": "Population Healthy Nuclei (%)", "setting": "[8]", "value": 40, "unit": "%"},
      {"measurement": "Population Hoechst High Intensity Objects (%)", "setting": "[8]", "value": 53, "unit": "%"},
      {"measurement": "Population Membrane Permeable-Phenotype (%)", "setting": "[8]", "value": 3, "unit": "%"},
      {"measurement": "Population Mitochondria Different-Phenotype (%)", "setting": "[8]", "value": 50, "unit": "%"},
      {"measurement": "Population Mitotic Cells (%)", "setting": "[8]", "value": 0, "unit": "%"},
      {"measurement": "Population Normal (%)", "setting": "[8]", "value": 46, "unit": "%"},
      {"measurement": "Population Pyknosed Nuclei (%)", "setting": "[8]", "value": 1, "unit": "%"},
      {"measurement": "Population Tubulin-Different-Phenotype (%)", "setting": "[8]", "value": 53, "unit": "%"},
      {"measurement": "Total Cell Count", "setting": "[8]", "value": 152}
    ]}
  ]
}
